How the values were obtained:
[1] = tested on: patients with advanced solid tumors; experiment: Phase 1 safety and tolerability; type: in vivo, human; conditions: any cycle, N = 36
Summary of the method: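 Adults (≥18 y) with locally advanced or metastatic solid tumours who had failed available therapy. They took oral test compound at 0.3–100 mg once daily alone for 28 days (cycle 0), then with IV anti-CCR4 antibody 1 mg/kg weekly (cycle 1) and every 2 weeks thereafter. AEs were coded by MedDRA 19.0 and graded by CTCAE 4.03, with relatedness judged by investigators. The DLT window was 56 days. Patients receiving any dose were counted as frequency and percentage.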

[2] = tested on: patients with mycosis fungoides or Sézary syndrome; conditions: cited from earlier work
[3] = 184 mogamulizumab-treated patients, MAVORIC

mogamulizumab: recombinant, humanized monoclonal antibody of immunoglobulin G1-κ targeting CCR4
IRRs related (TRAE) to the named drug, patients [1]: 39% | drug eruption related (TRAE) to the named drug, patients [1]: 50% | nausea related (TRAE) to the named drug, patients [1]: 14% | IRRs, patients [2, 3]: 33% | drug eruptions, patients [2, 3]: 24% | long-term responders who experienced drug eruptions ([2]; post hoc analysis of MAVORIC): 60%

Source: article PMC12178318 (Cancer, 2025)
